The test system of data set [1] is SiHa. As to the kind of experiment: Induction of cell cycle arrest in human SiHa cells assessed as accumulation in G2/M phase at 80 nM incubated for 36 hrs by propidium iodide staining based flow cytometry. It counts as functional. The procedure, abridged: (§1)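 Cells were treated with graded concentrations for 36 h, then fixed overnight in 70% ice-cold ethanol at 4°C and resuspended in PBS. Staining used 50 µg/ml PI plus 5 µg/ml RNase at 37°C for 30 min. DNA content was analysed by FACS to give G0/G1, S and G2/M fractions.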
(In flow cytometry, cells or beads pass a laser one at a time.)

The next data set concerns T47D. Kind of data set: Antiproliferative activity against human T47D cells assessed as reduction in cell viability at 20 to 40 nM incubated for 48 hrs by EdU staining based laser scanning confocal microscopy. It is filed as functional. In outline:
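Cells, 5×10^4, were seeded in 24-well plates and treated for 48 h. They were then labeled using an EdU Apollo 488 imaging kit with Hoechst 33342 nuclear stain and imaged by laser scanning confocal microscopy. Percent EdU-positive cells = EdU-positive/Hoechst-stained × 100%.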

The test system of data set [2] is SiHa. As to the kind of experiment: Induction of cell cycle arrest in human SiHa cells assessed as accumulation in G2/M phase at 40 to 80 nM incubated for 36 hrs by propidium iodide staining based flow cytometry. It counts as functional. The procedure, abridged:
as §1

The test system of the next data set is MDA-MB-231. As to the kind of experiment: Induction of apoptosis in human MDA-MB-231 cells assessed as decrease in Rb phosphorylation incubated for 48 hrs by Western blot analysis. It is filed as functional, cell-based. In outline:
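Cells were treated for 48 h, washed three times with PBS, and lysed in RIPA buffer. Immunoblots used anti-Rb, anti-phospho-Rb, anti-Ki67 and anti-Bcl-2 (each 1:1000), with β-actin as loading control.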
A general note: In western blotting, separated proteins are transferred to a membrane and probed.

A short description of data set [3]: MRT (0 to t) in Sprague-Dawley rat at 10 mg/kg at 10 mg/kg, po by HPLC-MS analysis. It is filed as ADME, organism-based. Conditions: in vivo.
The nature of data set [4]: Half life in Sprague-Dawley rat at 10 mg/kg, po by HPLC-MS analysis. It is filed as ADME, organism-based. Conditions: in vivo. The procedure, abridged:
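Rats fitted with jugular vein catheters for serial blood sampling. Compound dissolved in saline with 5% (v/v) DMSO and given as a single 10 mg/kg dose iv or po after an overnight fast, n = 5 per group. Plasma isolated at once and measured by HPLC with tandem MS detection. Parameters derived by noncompartmental fitting.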

Data set [5] has as its target Cytoplasmic tyrosine-protein kinase BMX (Homo sapiens) (UniProt P51813). Kind of data set: Inhibition of recombinant full length human BMX at 1 uM using poly(Glu, Tyr) 4:1 as substrate incubated for 40 mins in presence of [gamma-33P]-ATP by scintillation counting method relative to control. The procedure, abridged: (§2)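 Kinase panel profiling at 1 μM performed by Eurofins KinaseProfiler; percent inhibition reported as mean of two independent experiments.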

The target of data set [6] is Calcium/calmodulin-dependent protein kinase type IV (Homo sapiens) (UniProt Q16566). Kind of data set: Inhibition of recombinant full length human CAMK4 at 1 uM using calmodulin as substrate incubated for 40 mins in presence of [gamma-33P]-ATP by scintillation counting method relative to control. The procedure, abridged: as §2
Chain of Calcium/calmodulin-dependent protein kinase type IV (Homo sapiens) (Q16566 whole entry, the tested form may be a part, canonical isoform): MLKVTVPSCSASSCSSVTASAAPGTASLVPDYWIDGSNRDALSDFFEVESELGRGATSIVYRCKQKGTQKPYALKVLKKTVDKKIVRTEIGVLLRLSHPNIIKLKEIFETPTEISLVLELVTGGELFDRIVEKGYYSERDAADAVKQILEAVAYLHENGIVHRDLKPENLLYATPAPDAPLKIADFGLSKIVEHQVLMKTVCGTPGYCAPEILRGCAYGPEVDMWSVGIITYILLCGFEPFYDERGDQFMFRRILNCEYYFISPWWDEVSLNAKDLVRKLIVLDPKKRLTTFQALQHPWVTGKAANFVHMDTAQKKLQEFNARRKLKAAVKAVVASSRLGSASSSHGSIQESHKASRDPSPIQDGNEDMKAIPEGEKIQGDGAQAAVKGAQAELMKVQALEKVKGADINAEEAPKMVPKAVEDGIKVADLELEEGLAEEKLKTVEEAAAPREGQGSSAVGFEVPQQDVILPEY
Data set [7] has as its target Casein kinase I isoform gamma-3 (Homo sapiens) (UniProt Q9Y6M4). Kind of data set: Inhibition of recombinant human CK1gamma3 (1 to 330 residues) at 1 uM using KRRRALS(p)VAS as substrate incubated for 40 mins in presence of [gamma-33P]-ATP by scintillation counting method relative to control. In outline:
(§3)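 Tested at a single 1 uM in an outsourced commercial kinase-profiling panel, read as percent inhibition. Each value is the mean of two independent experiments.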

The target in data set [8] is Tyrosine-protein kinase CSK (Homo sapiens) (UniProt P41240). As to the kind of experiment: Inhibition of recombinant full length human CSK at 1 uM using poly(Glu, Tyr) 4:1 as substrate incubated for 40 mins in presence of [gamma-33P]-ATP by scintillation counting method relative to control. In outline: as §3
The target of data set [9] is Death-associated protein kinase 1 (Homo sapiens) (UniProt P53355). Kind of data set: Inhibition of recombinant human DAPK1 (1 to 296 residues) at 1 uM using KKLNRTLSFAEPG as substrate incubated for 40 mins in presence of [gamma-33P]-ATP by scintillation counting method relative to control. The procedure, abridged:
as §3

Data set [10] addresses Ephrin type-A receptor 4 (Homo sapiens) (UniProt P54764). Kind of data set: Inhibition of recombinant human EPhA4 (601 to 892 residues) at 1 uM using poly(Glu, Tyr) 4:1 as substrate incubated for 40 mins in presence of [gamma-33P]-ATP by scintillation counting method relative to control.
Data set [11] concerns the target Tyrosine-protein kinase Fyn (Homo sapiens) (UniProt P06241). Kind of data set: Inhibition of recombinant full length human FYN at 1 uM using KVEKIGEGTYGVVYK as substrate incubated for 40 mins in presence of [gamma-33P]-ATP by scintillation counting method relative to control. In outline:
as §2

Data set [12] concerns the target Insulin-like growth factor 1 receptor (Homo sapiens) (UniProt P08069). As to the kind of experiment: Inhibition of recombinant human IGF1R (959 to end residues) at 1 uM using KKKSPGEYVNIEFG as substrate incubated for 40 mins in presence of [gamma-33P]-ATP by scintillation counting method relative to control.
Data set [13] has as its target Mitogen-activated protein kinase kinase kinase 10 (Homo sapiens) (UniProt Q02779). As to the kind of experiment: Inhibition of recombinant human MLK2 (1 to 449 residues) at 1 uM using myelin basic protein as substrate incubated for 40 mins in presence of [gamma-33P]-ATP by scintillation counting method relative to control.
Data set [14] concerns the target Myosin light chain kinase 2, skeletal/cardiac muscle (Homo sapiens) (UniProt Q9H1R3). As to the kind of experiment: Inhibition of recombinant human full length MYLK2 at 1 uM using KKLNRTLSFAEPG as substrate incubated for 40 mins in presence of [gamma-33P]-ATP by scintillation counting method relative to control.
Data set [15] addresses Protein kinase C zeta type (Homo sapiens) (UniProt Q05513). As to the kind of experiment: Inhibition of recombinant human PKCzeta (2 to end residues) at 1 uM using ERMRPRKRQGSVRRRV as substrate incubated for 40 mins in presence of [gamma-33P]-ATP by scintillation counting method relative to control.
Data set [16] deals with Protein kinase C beta type (Homo sapiens) (UniProt P05771). Kind of data set: Inhibition of recombinant human PKCbeta1 (2 to end residues) at 1 uM using histone H1 as substrate incubated for 40 mins in presence of [gamma-33P]-ATP by scintillation counting method relative to control.
The target of data set [17] is SRSF protein kinase 1 (Homo sapiens) (UniProt Q96SB4). Kind of data set: Inhibition of recombinant human SRPK1 (2 to end residues) at 1 uM using RSRSRSRSRSRSRSR as substrate incubated for 40 mins in presence of [gamma-33P]-ATP by scintillation counting method relative to control.
In data set [18] the test system is SiHa. As to the kind of experiment: Antitumor activity against human SiHa cells xenografted in NOD/SCID BALB/c mouse assessed as reduction in tumor weight at 10 to 40 mg/kg, po administered for 21 days. It is filed as functional, organism-based.
A short description of data set [19]: Toxicity in NOD/SCID BALB/c mouse xenografted with human SiHa cells assessed as effect on blood parameter by measuring PCT at 40 mg/kg, po administered once two days for 4 times by hematology analyzer. It is filed as organism-based. Conditions: in vivo. (In general: Xenograft models place foreign cells or tissue in a host animal.)
Data set [20] is described as follows: Toxicity in BALB/c mouse assessed as effect on blood parameter by measuring basophils content at 40 mg/kg, po administered once two days for 4 times by hematology analyzer. Conditions: in vivo.

Calls of active or inactive are those of the source. The calls are words filed in the database; no cut-off is given here.

Chain of Insulin-like growth factor 1 receptor (Homo sapiens) (P08069 31-736 limits assumed): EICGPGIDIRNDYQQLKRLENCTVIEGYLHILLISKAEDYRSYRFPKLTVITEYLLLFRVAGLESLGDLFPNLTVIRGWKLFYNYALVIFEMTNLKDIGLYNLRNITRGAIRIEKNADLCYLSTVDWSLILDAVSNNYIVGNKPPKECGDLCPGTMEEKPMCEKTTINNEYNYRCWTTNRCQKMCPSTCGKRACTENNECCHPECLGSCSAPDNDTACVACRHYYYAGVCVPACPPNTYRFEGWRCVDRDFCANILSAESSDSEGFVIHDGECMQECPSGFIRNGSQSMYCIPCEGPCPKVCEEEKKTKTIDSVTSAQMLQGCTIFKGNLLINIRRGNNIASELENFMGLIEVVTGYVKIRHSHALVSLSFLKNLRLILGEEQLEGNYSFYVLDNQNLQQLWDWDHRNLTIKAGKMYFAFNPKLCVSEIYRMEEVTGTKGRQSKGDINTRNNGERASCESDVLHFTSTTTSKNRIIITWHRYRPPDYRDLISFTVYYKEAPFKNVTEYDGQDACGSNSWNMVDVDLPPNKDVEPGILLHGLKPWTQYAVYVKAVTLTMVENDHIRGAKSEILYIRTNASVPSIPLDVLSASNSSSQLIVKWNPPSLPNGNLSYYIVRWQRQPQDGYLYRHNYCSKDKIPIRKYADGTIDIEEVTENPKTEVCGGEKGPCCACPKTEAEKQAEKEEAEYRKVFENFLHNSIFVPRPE
Chain of Insulin-like growth factor 1 receptor (Homo sapiens) (P08069 741-1367 limits assumed): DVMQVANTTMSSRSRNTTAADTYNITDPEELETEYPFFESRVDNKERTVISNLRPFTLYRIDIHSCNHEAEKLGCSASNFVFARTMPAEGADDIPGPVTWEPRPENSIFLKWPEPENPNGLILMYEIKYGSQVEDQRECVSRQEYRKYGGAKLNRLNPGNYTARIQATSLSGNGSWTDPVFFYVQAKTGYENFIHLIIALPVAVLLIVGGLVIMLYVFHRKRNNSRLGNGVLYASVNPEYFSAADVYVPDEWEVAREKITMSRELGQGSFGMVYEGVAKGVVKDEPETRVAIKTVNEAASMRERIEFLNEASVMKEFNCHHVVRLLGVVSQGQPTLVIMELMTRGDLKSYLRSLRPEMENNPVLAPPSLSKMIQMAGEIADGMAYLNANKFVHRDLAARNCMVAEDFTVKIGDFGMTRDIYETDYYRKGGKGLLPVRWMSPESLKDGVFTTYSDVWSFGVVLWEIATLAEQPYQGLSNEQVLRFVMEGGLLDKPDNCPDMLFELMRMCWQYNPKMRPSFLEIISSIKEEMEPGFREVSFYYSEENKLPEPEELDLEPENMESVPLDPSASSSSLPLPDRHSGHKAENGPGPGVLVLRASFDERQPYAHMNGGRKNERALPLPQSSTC
Chain of Tyrosine-protein kinase Fyn (Homo sapiens) (P06241 2-537 limits assumed): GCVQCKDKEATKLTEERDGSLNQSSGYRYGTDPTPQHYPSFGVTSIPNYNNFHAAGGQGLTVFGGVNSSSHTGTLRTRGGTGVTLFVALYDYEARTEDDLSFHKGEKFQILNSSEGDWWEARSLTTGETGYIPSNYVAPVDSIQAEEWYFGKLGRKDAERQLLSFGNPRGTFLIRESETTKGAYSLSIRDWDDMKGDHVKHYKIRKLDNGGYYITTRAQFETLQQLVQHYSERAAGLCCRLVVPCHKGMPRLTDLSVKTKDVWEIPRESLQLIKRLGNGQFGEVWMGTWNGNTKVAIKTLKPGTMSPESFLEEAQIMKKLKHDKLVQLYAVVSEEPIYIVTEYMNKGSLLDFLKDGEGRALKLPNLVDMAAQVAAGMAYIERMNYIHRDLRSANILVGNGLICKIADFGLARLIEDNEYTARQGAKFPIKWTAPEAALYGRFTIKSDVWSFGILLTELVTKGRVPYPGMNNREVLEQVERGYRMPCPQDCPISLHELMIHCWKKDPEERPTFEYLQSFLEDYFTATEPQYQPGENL
Chain of Casein kinase I isoform gamma-3 (Homo sapiens) (Q9Y6M4 whole entry, looked up, the tested form may be a part, canonical isoform): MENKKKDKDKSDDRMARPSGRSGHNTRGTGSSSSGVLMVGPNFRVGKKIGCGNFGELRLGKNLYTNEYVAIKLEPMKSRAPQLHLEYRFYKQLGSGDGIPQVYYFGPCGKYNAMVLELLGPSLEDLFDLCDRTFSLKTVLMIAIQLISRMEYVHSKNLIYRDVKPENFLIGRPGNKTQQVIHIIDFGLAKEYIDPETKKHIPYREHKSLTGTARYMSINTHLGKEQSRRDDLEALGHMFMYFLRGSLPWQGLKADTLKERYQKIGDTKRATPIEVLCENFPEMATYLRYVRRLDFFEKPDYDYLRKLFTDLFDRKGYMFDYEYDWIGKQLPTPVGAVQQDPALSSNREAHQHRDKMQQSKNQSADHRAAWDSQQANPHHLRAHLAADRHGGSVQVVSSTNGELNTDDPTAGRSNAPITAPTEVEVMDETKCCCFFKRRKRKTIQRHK
Chain of Cytoplasmic tyrosine-protein kinase BMX (Homo sapiens) (P51813 whole entry): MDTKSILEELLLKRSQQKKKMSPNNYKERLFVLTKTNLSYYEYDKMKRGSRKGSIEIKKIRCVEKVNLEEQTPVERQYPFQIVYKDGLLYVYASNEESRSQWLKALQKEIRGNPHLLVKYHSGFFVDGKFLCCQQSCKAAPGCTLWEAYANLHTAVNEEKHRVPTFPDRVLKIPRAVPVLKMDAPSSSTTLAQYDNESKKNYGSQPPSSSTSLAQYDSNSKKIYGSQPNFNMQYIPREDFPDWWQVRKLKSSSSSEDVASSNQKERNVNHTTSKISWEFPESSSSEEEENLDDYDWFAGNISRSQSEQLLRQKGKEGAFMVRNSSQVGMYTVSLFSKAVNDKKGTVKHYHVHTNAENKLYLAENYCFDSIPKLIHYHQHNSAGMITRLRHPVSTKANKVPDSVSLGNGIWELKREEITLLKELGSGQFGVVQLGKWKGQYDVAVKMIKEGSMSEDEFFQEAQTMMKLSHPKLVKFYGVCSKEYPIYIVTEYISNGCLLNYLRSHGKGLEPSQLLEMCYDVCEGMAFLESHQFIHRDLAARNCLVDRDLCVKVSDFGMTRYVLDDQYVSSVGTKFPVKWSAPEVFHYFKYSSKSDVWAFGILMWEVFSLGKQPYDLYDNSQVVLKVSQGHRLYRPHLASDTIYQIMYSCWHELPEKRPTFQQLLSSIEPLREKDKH
Chain of Mitogen-activated protein kinase kinase kinase 10 (Homo sapiens) (Q02779 whole entry, looked up, the tested form may be a part): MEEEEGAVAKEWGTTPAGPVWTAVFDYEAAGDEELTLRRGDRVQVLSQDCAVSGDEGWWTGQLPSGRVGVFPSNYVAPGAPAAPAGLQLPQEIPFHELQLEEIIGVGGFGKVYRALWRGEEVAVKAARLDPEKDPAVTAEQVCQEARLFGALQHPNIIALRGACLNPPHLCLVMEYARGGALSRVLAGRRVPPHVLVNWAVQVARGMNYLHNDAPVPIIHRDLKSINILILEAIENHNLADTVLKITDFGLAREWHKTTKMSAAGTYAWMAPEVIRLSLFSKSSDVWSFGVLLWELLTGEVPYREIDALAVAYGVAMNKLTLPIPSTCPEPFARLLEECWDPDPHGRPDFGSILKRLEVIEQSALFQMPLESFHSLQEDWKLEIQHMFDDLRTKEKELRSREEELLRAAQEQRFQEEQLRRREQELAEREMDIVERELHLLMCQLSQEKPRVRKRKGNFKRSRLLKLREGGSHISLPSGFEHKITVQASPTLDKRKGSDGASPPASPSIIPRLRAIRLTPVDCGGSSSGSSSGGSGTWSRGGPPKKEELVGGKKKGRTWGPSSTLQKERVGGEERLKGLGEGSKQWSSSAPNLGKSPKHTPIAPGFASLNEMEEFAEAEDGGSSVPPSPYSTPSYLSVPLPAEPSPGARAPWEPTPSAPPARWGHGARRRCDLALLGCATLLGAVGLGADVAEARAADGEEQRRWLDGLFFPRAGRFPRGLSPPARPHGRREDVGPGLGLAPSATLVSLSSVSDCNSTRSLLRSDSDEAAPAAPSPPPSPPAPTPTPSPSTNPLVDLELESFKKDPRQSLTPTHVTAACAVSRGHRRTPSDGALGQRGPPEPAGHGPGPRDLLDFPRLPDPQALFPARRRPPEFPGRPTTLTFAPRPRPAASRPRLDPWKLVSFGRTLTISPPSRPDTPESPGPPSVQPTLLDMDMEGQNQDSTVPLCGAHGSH
Chain of Myosin light chain kinase 2, skeletal/cardiac muscle (Homo sapiens) (Q9H1R3 whole entry): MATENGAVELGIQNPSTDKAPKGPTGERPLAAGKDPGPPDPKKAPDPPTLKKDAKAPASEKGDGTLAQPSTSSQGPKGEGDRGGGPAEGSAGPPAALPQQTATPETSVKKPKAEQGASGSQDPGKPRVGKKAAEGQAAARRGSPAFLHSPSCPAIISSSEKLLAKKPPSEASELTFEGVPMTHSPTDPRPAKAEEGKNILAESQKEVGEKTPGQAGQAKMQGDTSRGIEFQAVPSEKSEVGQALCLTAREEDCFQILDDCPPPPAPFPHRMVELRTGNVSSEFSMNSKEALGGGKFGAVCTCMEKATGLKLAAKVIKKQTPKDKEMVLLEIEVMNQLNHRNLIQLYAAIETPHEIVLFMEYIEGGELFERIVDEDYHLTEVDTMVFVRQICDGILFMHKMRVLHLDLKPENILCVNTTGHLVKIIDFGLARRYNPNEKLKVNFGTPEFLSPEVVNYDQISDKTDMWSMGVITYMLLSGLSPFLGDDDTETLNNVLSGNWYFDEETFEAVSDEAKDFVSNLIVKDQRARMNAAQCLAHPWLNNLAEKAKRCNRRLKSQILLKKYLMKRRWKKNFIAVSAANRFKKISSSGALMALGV

For the compound `COc1cc2nccc(Oc3ccc(NC(=O)C4(C(=O)Nc5ccc(F)cc5)CC4)cc3)c2cc1OC` [CABOZANTINIB], the outcome in the data set with SiHa [1] was Active.
In general, inhibition refers to how much of the control response was suppressed. By MRT last is commonly meant the average time that molecules of a dose stay in the body. As usually defined, the half-life is the time in which the quantity being followed falls by half. Read a high half-life as slow decline. `Cc1ccc(NC(=O)C2(C(=O)Nc3ccc(Nc4ncc(F)c(-c5cc(F)c6nc(C)n(C(C)C)c6c5)n4)cc3)CC2)cc1`: the inhibition result in the data set on T47D and with SiHa [18] was “Active” each time. Besides, the result with SiHa [2] was Active. Moreover, the Activity entry with MDA-MB-231 is “Dose-dependent effect”; in data set [19], “Non-Toxic”; in data set [20] it was “Non-Toxic”. For the same compound, the MRT last in data set [3] stood at 4 h. This compound also had a half-life in [4] of 3 h. Moreover, the inhibition is 59% in data set [5]; 6% in data set [6]; 0% in data set [7]; 0% in data set [8]; 0% in [9]; 28% in data set [10]. For the same compound, the inhibition in data set [11] was determined as 32%; in [12] it was 11%; in data set [13], 2%; in data set [14], 30%; in data set [15], 4%; in data set [16], 36%. For the same compound, the inhibition in data set [17] turned out to be 21%.

Values taken from ChEMBL document CHEMBL4406821, “Novel dual inhibitors targeting CDK4 and VEGFR2 synergistically suppressed cancer progression and angiogenesis” (Eur J Med Chem, 2019).
